According to PubChem BioAssay AID624018 (Broad Institute, 2012):
The source made the active and inactive calls.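 Rule for the calls: active = fitted curve reaches a 35% signal drop at a concentration no higher than twice the top valid dose, in duplicate at both wavelengths; inactive = the rest, including activity in the opposite direction.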

Columns and labels:
[1] = P. aeruginosa growth delay under iron chelation, dose response, absorbance 405 nm, dry powder (AID 624018); settings: P. aeruginosa growth with EDDHA, absorbance 405 nm, 24-30 h
How it was run: (§1)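 Assay system: P. aeruginosa ATCC 15692 cells. Doses: 3-fold compound dilution series. Timing: 24-30 h exposure at 37 °C. Signal: absorbance at 405 nm reflecting pyoverdine production.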

[2] = test system: P. aeruginosa growth with EDDHA, absorbance 405 nm, 24-30 h; assay: as above
How it was run: as §1

SMILES | activity change, negative = inhibition ([1]; at 50 µM (top of the series)) | other results
N#CC(c1ccc(F)cc1)c1ccc(C(F)(F)F)c(Cl)n1 (stereo unspecified) | -5.95% (inactive) | 
N#Cc1ccc(C(C#N)c2ccc(Cl)cc2)nc1 (stereo unspecified) | -10.4% (inactive) | 
N#Cc1ccc(C(C#N)c2ccc(Cl)cc2Cl)nc1 (stereo unspecified) | 1.04% (inactive) | 
CCCCC(C#N)c1ccc(Cl)cc1F (stereo unspecified) | -1.21% (inactive) | 
N#CC(c1ccc(F)cc1)c1cccc(C(F)(F)F)n1 (stereo unspecified) |  | AC35 [2]: 37.6 µM
Cc1ccc(C(C#N)c2ccccc2OC(F)(F)F)nc1C#N (stereo unspecified) |  | activity change, negative = inhibition ([1]; at 16 µM (top of the series)): -20.9% (inactive)
N#CC(c1ccc(Cl)cc1)c1ccc(C(F)(F)F)cn1 (stereo unspecified) | 4.01% (inactive) | 
CCCCC(C#N)c1ccccc1OC(F)(F)F (stereo unspecified) | -4.38% (inactive) | 
N#CC(c1ccc(C(F)(F)F)cc1)c1ccc(C(F)(F)F)c(Cl)n1 (stereo unspecified) | -6.74% (inactive) | 
Cc1ccc(C(C#N)c2ccc(F)cc2)nc1C#N (stereo unspecified) | -6.49% (inactive) | 
N#Cc1cccc(C(C#N)c2ccccc2OC(F)(F)F)n1 (stereo unspecified) | -10.3% (inactive) | 
N#CC(c1cccc(Cl)n1)c1ccc(Cl)cc1Cl (stereo unspecified) | -22.8% (inactive) | 
N#Cc1cccc(C(C#N)c2ccc(Cl)cc2Cl)n1 (stereo unspecified) | -3.73% (inactive) | 
N#CC(c1ccc(Cl)cc1Cl)c1ncccc1Cl (stereo unspecified) | 2.07% (inactive) | 
N#CC(c1ccc(Cl)cc1)c1cccc(C(F)(F)F)n1 (stereo unspecified) |  | AC35 [2]: 19.5 µM
CCCCC(C#N)c1ccc(C(F)(F)F)cc1 (stereo unspecified) | -6.7% (inactive) | 
N#CC(c1ccc(Cl)cc1)c1ncccc1Cl (stereo unspecified) |  | AC35 [2]: 12.6 µM
N#CC(c1cccc(C(F)(F)F)n1)c1ccccc1OC(F)(F)F (stereo unspecified) | -7.42% (inactive) | 

SMILES | activity change, negative = inhibition ([1]; at 50 µM (top of the series)) | other results
N#CC(CC1CC1)c1ccc(Cl)cc1 (stereo unspecified) | -14.4% (inactive) | 
CCCCC(C#N)c1ccc(Cl)cc1Cl (stereo unspecified) | -10.8% (inactive) | 
CCCC(C#N)c1ccc(Cl)cc1 (stereo unspecified) | -12.6% (inactive) | 
N#Cc1cccc(C(C#N)c2ccc(Cl)cc2F)n1 (stereo unspecified) | -14.6% (inactive) | 
N#CC(c1cccc(C(F)(F)F)n1)c1ccc(Cl)cc1F (stereo unspecified) |  | AC35 [2]: 22.7 µM
N#CC(c1ccc(C(F)(F)F)cc1)c1cccc(Cl)n1 (stereo unspecified) | -8.88% (inactive) | 
Cc1ccc(C(C#N)c2ccc(Cl)cc2)nc1 (stereo unspecified) | -8.79% (inactive) | 
N#CC(c1ccc(C(F)(F)F)c(Cl)n1)c1ccccc1OC(F)(F)F (stereo unspecified) | -8.72% (inactive) | 
Cc1cccc(C(C#N)c2ccc(Cl)cc2)n1 (stereo unspecified) | -2.34% (inactive) | 
N#CC(c1cccc(Cl)n1)c1ccccc1OC(F)(F)F (stereo unspecified) | -14.6% (inactive) | 
Cc1ccc(C(C#N)c2ccc(Cl)cc2)nc1C#N (stereo unspecified) | -4.08% (inactive) | 
N#CC(c1ccc(C(F)(F)F)cc1)c1cccc(C(F)(F)F)n1 (stereo unspecified) | -4.57% (inactive) | 
CC(C#N)(c1ccc(Cl)cc1)c1ccc(C(F)(F)F)cn1 (stereo unspecified) | -3.75% (inactive) | 
N#Cc1cccc(C(C#N)c2ccc(Cl)cc2)n1 (stereo unspecified) | -11.9% (inactive) | 
N#CC(c1ccc(C(F)(F)F)c(Cl)n1)c1ccc(Cl)cc1Cl (stereo unspecified) | 4.93% (inactive) | 
CCCCC(C#N)c1ccc(Cl)cc1 (stereo unspecified) | -4.2% (inactive) | 
CCCCC(C#N)c1ccc(F)cc1 (stereo unspecified) | -10.3% (inactive) | 
N#CC(c1ccc(Cl)cc1)c1ccc(C(F)(F)F)c(Cl)n1 (stereo unspecified) | 11.9% (inactive) | 
